Measured values published in ChEMBL document CHEMBL4819117, “Probing cytochrome P450 (CYP) bioactivation with chloromethylindoline bioprecursors derived from the duocarmycin family of compounds” (Bioorg Med Chem, 2021).

Legend:
[1] = test system: EJ; test: Antiproliferative activity against human EJ138 cells deficit in CYPs assessed as inhibition of cell growth after 96 hrs by MTT assay; type: functional, cell-based
In short: (§1)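 Cells kept as monolayers at 37 °C in 5% CO2: EJ-138 and RT112 in RPMI 1640 with 10% FBS, sodium pyruvate and 2 mM L-glutamine; CHO and CHO-1A1 in DMEM. Compounds were taken from DMSO stocks into medium over 0.001–100 μM, with final DMSO ≤0.1%. Exposure lasted 96 h, then MTT read-out. IC50 values are mean ± SD of at least three independent assays.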

[2] = test system: RT-112; test: Antiproliferative activity against human RT112 cells proficient in CYP1A1 assessed as inhibition of cell growth after 96 hrs by MTT assay; type: functional, cell-based; details: RT-112, 96 h; in short: as §1
[3] = test system: CHO; test: Antiproliferative activity against wild type chinese hamster CHO cells deficit in CYPs assessed as inhibition of cell growth after 96 hrs by MTT assay; type: functional, cell-based; details: Cricetulus griseus; in short: as §1
[4] = test system: CHO; test: Antiproliferative activity against chinese hamster CHO cells transfected with CYP1A1 assessed as inhibition of cell growth after 96 hrs by MTT assay; type: functional, cell-based; details: Cricetulus griseus; in short: as §1
[5] = test system: EJ; test: Antiproliferative activity against human EJ138 cells assessed as inhibition of cell growth preincubated for 1 hr with CYP null bactosomes measured after 96 hrs by MTT assay; type: functional, cell-based
In short: (§2)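 Compound (50 μM) incubated 1 h at 37 °C with 20 pmol CYP bactosomes (CYP null, 1A1, 1A2, 1B1 or 3A4) in 2 mM NADPH, 1 mM MgCl₂, Tris-HCl pH 7.4. Metabolites were extracted with acetonitrile, centrifuged, and the supernatant dried and taken up in DMSO. EJ138 cells were exposed 96 h and growth read by MTT assay.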

[6] = test system: EJ; test: Antiproliferative activity against human EJ138 cells assessed as inhibition of cell growth preincubated for 1 hr with human CYP1A1 expressing bactosomes measured after 96 hrs by MTT assay; type: functional, cell-based; in short: as §2
[7] = test system: EJ; test: Antiproliferative activity against human EJ138 cells assessed as inhibition of cell growth preincubated for 1 hr with human CYP1A2 expressing bactosomes measured after 96 hrs by MTT assay; type: functional, cell-based; in short: as §2
[8] = test system: EJ; test: Antiproliferative activity against human EJ138 cells assessed as inhibition of cell growth preincubated for 1 hr with human CYP1B1 expressing bactosomes measured after 96 hrs by MTT assay; type: functional, cell-based; in short: as §2
[9] = test system: EJ; test: Antiproliferative activity against human EJ138 cells assessed as inhibition of cell growth preincubated for 1 hr with human CYP3A4 expressing bactosomes measured after 96 hrs by MTT assay; type: functional, cell-based; in short: as §2
[10] = test system: EJ; test: Potentiation factor, ratio of IC50 for antiproliferative activity against human EJ138 cells preincubated for 1 hr with CYP null bactosomes to IC50 for antiproliferative activity against human EJ138 cells preincubated for 1 hr with human CYP1A1 expressing bactosomes; type: functional
In short: (§3)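 Potentiation factor = IC₅₀ in EJ138 given control (CYP null) bactosome extract ÷ IC₅₀ with the named CYP isoform extract. Extracts came from 1 h, 37 °C incubations of 50 μM compound with 20 pmol bactosomes plus 2 mM NADPH, 1 mM MgCl₂, Tris-HCl pH 7.4. Cells were exposed 96 h and read by MTT.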

[11] = test system: EJ; test: Potentiation factor, ratio of IC50 for antiproliferative activity against human EJ138 cells preincubated for 1 hr with CYP null bactosomes to IC50 for antiproliferative activity against human EJ138 cells preincubated for 1 hr with human CYP1A2 expressing bactosomes; type: functional; in short: as §3
[12] = test system: EJ; test: Potentiation factor, ratio of IC50 for antiproliferative activity against human EJ138 cells preincubated for 1 hr with CYP null bactosomes to IC50 for antiproliferative activity against human EJ138 cells preincubated for 1 hr with human CYP1B1 expressing bactosomes; type: functional; in short: as §3
[13] = test system: EJ; test: Potentiation factor, ratio of IC50 for antiproliferative activity against human EJ138 cells preincubated for 1 hr with CYP null bactosomes to IC50 for antiproliferative activity against human EJ138 cells preincubated for 1 hr with human CYP3A4 expressing bactosomes; type: functional; in short: as §3
[14] = molecular target: T1, Cytochrome P450 1A1 (Homo sapiens, UniProt P04798); test: Drug metabolism assessed as recombinant human CYP1A1-mediated metabolite M1 with m/z of 375.1 formation at 50 uM incubated for 1 hr in presence of reconstituted protein system by LC-MS analysis; type: ADME; details: recombinant enzyme
T1 sequence (P04798 whole entry): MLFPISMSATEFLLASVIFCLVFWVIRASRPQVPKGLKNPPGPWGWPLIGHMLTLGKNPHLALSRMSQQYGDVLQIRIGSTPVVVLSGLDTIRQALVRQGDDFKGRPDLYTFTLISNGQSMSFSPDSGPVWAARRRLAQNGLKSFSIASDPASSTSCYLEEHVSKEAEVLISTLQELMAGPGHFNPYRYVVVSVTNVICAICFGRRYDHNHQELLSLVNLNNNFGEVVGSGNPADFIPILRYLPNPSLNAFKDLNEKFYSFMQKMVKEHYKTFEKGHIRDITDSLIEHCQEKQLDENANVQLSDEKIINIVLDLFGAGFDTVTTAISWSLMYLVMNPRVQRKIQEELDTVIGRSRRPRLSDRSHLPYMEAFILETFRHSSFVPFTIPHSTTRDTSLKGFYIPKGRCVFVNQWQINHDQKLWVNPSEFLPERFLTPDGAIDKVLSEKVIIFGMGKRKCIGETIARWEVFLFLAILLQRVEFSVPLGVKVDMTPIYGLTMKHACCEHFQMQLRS
In short: (§4)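 Substrate at 50 μM with human recombinant CYP1A1 in a reconstituted system: NADPH cytochrome P450 reductase plus freshly prepared DLPC (240 μM) in 100 mM potassium phosphate, pH 7.4. Mixture pre-warmed 3 min at 37 °C, started with NADPH (final 1 mM), incubated 1 h and extracted into dichloromethane. Analysis by reverse-phase HPLC with photodiode array detection and ESI+ quadrupole MS.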

[15] = molecular target: T1, Cytochrome P450 1A1; test: Drug metabolism assessed as recombinant human CYP1A1-mediated metabolite M2 with m/z of 345.1 formation at 50 uM incubated for 1 hr in presence of reconstituted protein system by LC-MS analysis; type: ADME; details: recombinant enzyme; in short: as §4
[16] = molecular target: T1, Cytochrome P450 1A1; test: Drug metabolism assessed as recombinant human CYP1A1-mediated metabolite M3 with m/z of 373.1 formation at 50 uM incubated for 1 hr in presence of reconstituted protein system by LC-MS analysis; type: ADME; details: recombinant enzyme; in short: as §4
[17] = molecular target: T1, Cytochrome P450 1A1; test: Drug metabolism assessed as recombinant human CYP1A1-mediated metabolite M4 with m/z of 391.1 formation at 50 uM incubated for 1 hr in presence of reconstituted protein system by LC-MS analysis; type: ADME; details: recombinant enzyme; in short: as §4
[18] = molecular target: T1, Cytochrome P450 1A1; test: Drug metabolism assessed as recombinant human CYP1A1-mediated metabolite M1 with m/z of 327.1 formation at 50 uM incubated for 1 hr in presence of reconstituted protein system by LC-MS analysis; type: ADME; details: recombinant enzyme; in short: as §4

Drug metabolism [14] | Drug metabolism [15] | Drug metabolism [16] | Drug metabolism [17] | Drug metabolism [18] | Structure (SMILES) | IC50 [1] [µM] | IC50 [2] [µM] | IC50 [3] [µM] | IC50 [4] [µM] | IC50 [5] [µM] | IC50 [6] [µM] | IC50 [7] [µM] | IC50 [8] [µM] | IC50 [9] [µM] | Ratio IC50 [10] | Ratio IC50 [11] | Ratio IC50 [12] | Ratio IC50 [13]
– | – | – | – | – | CC(C)(C)OC(=O)N1CC(CCl)c2ccccc21 (stereo unspecified) | > 25 | > 25 | > 25 | > 25 | – | – | – | – | – | – | – | – | –
Metabolite_Detected | Metabolite_Detected | Metabolite_Detected | Metabolite_Detected | – | COc1ccc2[nH]c(C(=O)N3CC(CCl)c4cc(F)ccc43)cc2c1 (stereo unspecified) | 18.6 | 5.04 | 14.8 | 6.2 | 15.8 | 3.1 | 5.11 | 11.9 | 16.8 | 5.1 | 3.1 | 1.3 | 0.9
– | – | – | – | Metabolite_Detected | COc1ccc2[nH]c(C(=O)N3CC(CCl)c4ccc(O)cc43)cc2c1 (stereo unspecified) | 0.038 | 0.055 | 0.03 | 0.035 | – | – | – | – | – | – | – | – | –
